From ChEMBL document CHEMBL3864154, “Discovery and preliminary structure-activity relationship of 1H-indazoles with promising indoleamine-2,3-dioxygenase 1 (IDO1) inhibition properties” (Bioorg Med Chem, 2016) come the findings set out here.

Test [1] addresses T1, Indoleamine 2,3-dioxygenase 1 (Homo sapiens, UniProt P14902). The test is described as follows: Inhibition of recombinant human N-terminus IDO1 expressed in Escherichia coli assessed as N-formylkynurenine formation at 10 uM using L-tryptophan as substrate measured after 180 mins by UV absorbance based assay. In short, it runs like this: (§1)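 Human N-terminal IDO1 expressed in E. coli, Ni affinity-purified; 40 nmol/L enzyme with 900 μmol/L tryptophan plus coupled reaction components in IDO1 assay buffer, 0.5% DMSO final, room temperature, 180 min. N-formylkynurenine read by UV absorbance at 321 nm. Blank lacks enzyme; positive control lacks inhibitor.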
Target sequence in this assay (P14902 whole entry, looked up): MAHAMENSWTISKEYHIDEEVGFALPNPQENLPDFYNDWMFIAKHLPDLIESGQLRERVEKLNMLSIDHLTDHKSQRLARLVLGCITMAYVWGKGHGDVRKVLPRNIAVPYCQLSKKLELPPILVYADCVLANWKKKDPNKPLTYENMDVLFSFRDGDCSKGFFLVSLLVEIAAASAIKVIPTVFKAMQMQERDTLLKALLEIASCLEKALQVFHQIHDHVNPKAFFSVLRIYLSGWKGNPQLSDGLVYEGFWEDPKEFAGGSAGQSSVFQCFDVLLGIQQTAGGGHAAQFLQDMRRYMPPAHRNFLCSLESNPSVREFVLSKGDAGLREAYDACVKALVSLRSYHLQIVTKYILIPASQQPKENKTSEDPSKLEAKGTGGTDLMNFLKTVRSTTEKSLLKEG

In test [2] the target is T1, Indoleamine 2,3-dioxygenase 1. Briefly: Inhibition of recombinant human N-terminus IDO1 expressed in Escherichia coli assessed as residual activity at -8.8 log[compound]/M using L-tryptophan as substrate measured after 180 mins by UV absorbance based assay relative to control. The method, boiled down:
(§2)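 E. coli-expressed, Ni affinity-purified human N-terminal IDO1 at 40 nmol/L with 900 μmol/L tryptophan, coupled reaction components, 0.5% DMSO final, room temperature, 180 min; N-formylkynurenine read at 321 nm. Duplicates per concentration; % activity relative to no-inhibitor control, fitted by sigmoidal dose-response nonlinear regression; IC50 at half-maximal activity.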
Target sequence in this assay (P14902 whole entry, looked up): as above

For test [3] the target is unchanged. The test is described as follows: Inhibition of recombinant human N-terminus IDO1 expressed in Escherichia coli assessed as residual activity at -7.8 log[compound]/M using L-tryptophan as substrate measured after 180 mins by UV absorbance based assay relative to control. The method, boiled down:
as §2
Target sequence in this assay (P14902 whole entry, looked up): as above

Test [4] has the same target. Briefly: Inhibition of recombinant human N-terminus IDO1 expressed in Escherichia coli assessed as residual activity at -8.3 log[compound]/M using L-tryptophan as substrate measured after 180 mins by UV absorbance based assay relative to control. In short, it runs like this: as §2
Target sequence in this assay (P14902 whole entry, looked up): as above
For test [5] the target is unchanged. Briefly: Inhibition of recombinant human N-terminus IDO1 expressed in Escherichia coli assessed as residual activity at -5.4 log[compound]/M using L-tryptophan as substrate measured after 180 mins by UV absorbance based assay relative to control. In short, it runs like this: as §2
Target sequence in this assay (P14902 whole entry, looked up): as above
Test [6] shares this target. Briefly: Inhibition of recombinant human N-terminus IDO1 expressed in Escherichia coli assessed as residual activity at -5.9 log[compound]/M using L-tryptophan as substrate measured after 180 mins by UV absorbance based assay relative to control. In short, it runs like this: as §2
Target sequence in this assay (P14902 whole entry, looked up): as above
The target is the same in test [7]. Briefly: Inhibition of recombinant human N-terminus IDO1 expressed in Escherichia coli assessed as residual activity at -4.5 log[compound]/M using L-tryptophan as substrate measured after 180 mins by UV absorbance based assay relative to control. In short, it runs like this:
as §2

Test [8] has the same target. The test is described as follows: Inhibition of recombinant human N-terminus IDO1 expressed in Escherichia coli assessed as residual activity at -6.9 log[compound]/M using L-tryptophan as substrate measured after 180 mins by UV absorbance based assay relative to control. In short, it runs like this:
as §2

Test [9] shares this target. Briefly: Inhibition of recombinant human N-terminus IDO1 expressed in Escherichia coli assessed as residual activity at -6.4 log[compound]/M using L-tryptophan as substrate measured after 180 mins by UV absorbance based assay relative to control. The method, boiled down:
as §2

The target is the same in test [10]. The test is described as follows: Inhibition of recombinant human N-terminus IDO1 expressed in Escherichia coli assessed as N-formylkynurenine formation at 100 uM using L-tryptophan as substrate measured after 180 mins by UV absorbance based assay. In short, it runs like this:
as §1

Test [11] has the same target. Briefly: Inhibition of recombinant human N-terminus IDO1 expressed in Escherichia coli assessed as residual activity at -5 log[compound]/M using L-tryptophan as substrate measured after 180 mins by UV absorbance based assay relative to control. The method, boiled down: as §2
Test [12] has the same target. The test is described as follows: Inhibition of recombinant human N-terminus IDO1 expressed in Escherichia coli assessed as residual activity at -7.3 log[compound]/M using L-tryptophan as substrate measured after 180 mins by UV absorbance based assay relative to control. In short, it runs like this:
as §2

Test [13] shares this target. The test is described as follows: Inhibition of recombinant human N-terminus IDO1 expressed in Escherichia coli assessed as N-formylkynurenine formation using L-tryptophan as substrate measured after 180 mins by UV absorbance based assay. In short, it runs like this:
as §2
Target sequence in this assay (P14902 whole entry): as the sequence (P14902 whole entry, looked up) above

For test [14] the target is unchanged. Briefly: Inhibition of recombinant human N-terminus IDO1 expressed in Escherichia coli assessed as N-formylkynurenine formation at 1 uM using L-tryptophan as substrate measured after 180 mins by UV absorbance based assay.

As for `Oc1ccc(CNc2cc(Br)cc3[nH]ncc23)cc1`, the figures for the inhibition in test [1] and in [10] were 70% and 100%, respectively. Further, the Activity in test [2] worked out at 92%; in test [3], 91%; in [4], 91%; in [5] it was 51%; in [6], 71%; in [7] it was 9%. In addition, the Activity is 87% in test [8], 82% in [9], 26% in test [11] and 88% in test [12]. Further, the IC50 (as a rule, the concentration that gives 50% inhibition) in [13] came to 5.3 µM.

As for `O=C(O)c1ccc(COc2cc(Br)cc3[nH]ncc23)cc1`, the inhibition (as a rule, the change of the read-out against control, counted positive when it falls) turned out to be 18% in test [1] and 69% in test [10].

Turning to `O=C(CNc1cc(Br)cc2[nH]ncc12)NC1CCOCC1`, the inhibition in test [1] was found to be 8%; in test [14] it was 4%; in test [10] it was 34%.

With `O=C(O)c1ccc(CNc2ncnc3[nH]ncc23)cc1`, the inhibition in [1] was determined as 3%; in [14], 3%; in test [10], 9%.

In the case of `Cc1nc(NCc2cccc(C(=O)O)c2)c2cn[nH]c2n1`, the results for the inhibition in [1], in test [14] and in test [10] were 5%, 3% and 32%, respectively.

Take `O=C(O)c1ccc(CNc2cccc3[nH]ncc23)cc1`: the figures for the inhibition in [1] and in test [10] were 1% and 24%, respectively.

On to `O=C(O)c1cccc(CNc2ncnc3[nH]ncc23)c1`, for which the inhibition in test [1] amounted to 2%; in [14] it was 2%; in [10], 7%.

Consider `Cc1nc(NCc2ccc(C(=O)O)cc2)c2cn[nH]c2n1`, for which the inhibition in test [1] came to 5%; in [14], 3%; in test [10] it was 37%.

`O=C(O)c1cccc(COc2cc(Br)cc3[nH]ncc23)c1`: the inhibition in [1] came to 7%; in test [10], 40%.

Regarding `O=C(O)c1ccc(CNc2cc(Br)cc3[nH]ncc23)cc1`, the inhibition was 49 to 58% in [1], 19% in test [14] and 91 to 94% in test [10].

Regarding `O=C(O)c1ccc(C(O)CNc2cc(Br)cc3[nH]ncc23)cc1` (centres undefined), the inhibition in test [1] amounted to 31%; in [10], 73%.

`NS(=O)(=O)NCCNc1nonc1/C(=N/O)Nc1ccc(F)c(Br)c1`: the inhibition in test [1] was found to be 100%.

Turning to `O=C(O)c1cc(CNc2cc(Br)cc3[nH]ncc23)ccc1O`, the results for the inhibition in test [1] and in test [10] were 38% and 88%, respectively.

Take `O=C(O)c1cccc(CNc2cc(Br)cc3[nH]ncc23)c1`: the inhibition in test [1] came out at 21%; in [10] it was 74%.

For `O=C(O)c1ccc(C(CO)Nc2cc(Br)cc3[nH]ncc23)cc1` (centres undefined), the figures for the inhibition in [1] and in test [10] were 19% and 68%, respectively.

For `O=C(CNc1cc(Br)cc2[nH]ncc12)Nc1ccc(C(=O)O)cc1`, the values for the inhibition in test [1], in [14] and in test [10] were 12%, 3% and 37%, respectively.

As for `O=C(O)Cc1ccc(CNc2cc(Br)cc3[nH]ncc23)cc1`, the inhibition in test [1] came to 27%; in [10], 79%.

For the compound `Cc1ccc(CNc2cc(Br)cc3[nH]ncc23)cc1`, the inhibition in test [1] came out at 20%; in [10], 84%.

For the compound `Brc1cc(NCc2ccccc2)c2cn[nH]c2c1`, the inhibition in [1] worked out at 37%; in [10], 100%.

Take `Oc1ccccc1CNc1cc(Br)cc2[nH]ncc12`: the inhibition in test [1] stood at 41%; in [10], 100%.

With `Clc1ccc(CNc2cc(Br)cc3[nH]ncc23)cc1`, the inhibition in test [1] amounted to 42%; in test [10], 100%.
